Laboratory results published in ChEMBL document CHEMBL1221207, “Expanding the promiscuity of a natural-product glycosyltransferase by directed evolution” (Nat Chem Biol, 2007).
Where a chain is given by its changes, count along the chain named.

Experiments:
[1] = tested on: T1, Oleandomycin glycosyltransferase (Streptomyces antibioticus), Q53685 [P67T]; experiment: Activity of Streptomyces antibioticus OleD P67T mutant assessed as conversion rate of compound to produce glucoside 3 using NDP sugar donor UDP-6-deoxy-glucose after 3 hrs by HPLC
T1 sequence (whole entry): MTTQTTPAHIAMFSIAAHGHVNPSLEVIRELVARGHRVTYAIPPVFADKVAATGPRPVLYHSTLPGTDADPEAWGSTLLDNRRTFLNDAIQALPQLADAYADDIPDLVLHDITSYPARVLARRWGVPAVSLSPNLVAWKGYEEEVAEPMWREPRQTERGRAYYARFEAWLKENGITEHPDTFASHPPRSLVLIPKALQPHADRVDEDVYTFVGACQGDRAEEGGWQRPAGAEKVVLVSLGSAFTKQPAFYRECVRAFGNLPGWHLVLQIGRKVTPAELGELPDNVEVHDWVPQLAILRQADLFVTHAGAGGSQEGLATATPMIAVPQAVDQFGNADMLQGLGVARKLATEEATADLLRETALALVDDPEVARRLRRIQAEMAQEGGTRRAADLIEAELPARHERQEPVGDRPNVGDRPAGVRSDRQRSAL
How it was run: (§1)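 End-point donor-specificity assay with purified OleD enzyme. Percentage conversion was read after 3 h. Quenched reactions were run by reverse-phase C18 HPLC with a 10–90% CH3CN gradient in 0.1% formic acid/H2O over 20 min at 1 ml min–1, with detection at 254 nm. Products were identified by LC-MS, by comparison to standards where available, and by fluorescence.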

[2] = tested on: T2, Oleandomycin glycosyltransferase (Streptomyces antibioticus), Q53685 [P67T,S132F,A242V]; experiment: Activity of Streptomyces antibioticus OleD P67T/S132F/A242V mutant assessed as conversion rate of compound to produce glucoside 3 using NDP sugar donor UDP-3-amino-6-deoxy-glucose after 3 hrs by HPLC; how it was run: as §1
T2 sequence (whole entry): T1 sequence (whole entry) with S132F, A242V

[3] = tested on: T2, Oleandomycin glycosyltransferase (Streptomyces antibioticus), Q53685 [P67T,S132F,A242V]; experiment: Activity of Streptomyces antibioticus OleD P67T/S132F/A242V mutant assessed as conversion rate of compound to produce glucoside 3 using NDP sugar UDP-6-deoxy-glucose after 3 hrs by HPLC; how it was run: as §1
[4] = tested on: T3, Oleandomycin glycosyltransferase (Streptomyces antibioticus), Q53685 [A242V]; experiment: Activity of Streptomyces antibioticus OleD A242V mutant assessed as conversion rate of compound to produce glucoside 3 using NDP sugar donor UDP-glucose after 3 hrs by HPLC; how it was run: as §1
T3 sequence (whole entry): T1 sequence (whole entry) with T67P, A242V

[5] = tested on: T4, Oleandomycin glycosyltransferase (Streptomyces antibioticus), Q53685 [S132F]; experiment: Activity of Streptomyces antibioticus OleD S132F mutant assessed as conversion rate of compound to produce glucoside 3 using NDP sugar donor UDP-6-azido-glucose after 3 hrs by HPLC; how it was run: as §1
T4 sequence (whole entry): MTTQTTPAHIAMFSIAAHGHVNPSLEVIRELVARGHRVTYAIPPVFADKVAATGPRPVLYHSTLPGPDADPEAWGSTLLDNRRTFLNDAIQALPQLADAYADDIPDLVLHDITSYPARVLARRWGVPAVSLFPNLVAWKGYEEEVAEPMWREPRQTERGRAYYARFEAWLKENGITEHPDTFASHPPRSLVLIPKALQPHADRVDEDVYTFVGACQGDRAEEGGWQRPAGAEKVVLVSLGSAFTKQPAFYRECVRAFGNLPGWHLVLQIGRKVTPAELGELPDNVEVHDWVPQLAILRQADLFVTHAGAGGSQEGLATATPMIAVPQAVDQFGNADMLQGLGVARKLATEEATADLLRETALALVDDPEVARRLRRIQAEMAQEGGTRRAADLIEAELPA

[6] = tested on: T2, Oleandomycin glycosyltransferase (Streptomyces antibioticus), Q53685 [P67T,S132F,A242V]; experiment: Activity of Streptomyces antibioticus OleD P67T/S132F/A242V mutant assessed as conversion rate of compound to produce glucoside 3 using NDP sugar donor UDP-6-thio-glucose after 3 hrs by HPLC; how it was run: as §1
[7] = tested on: T1, Oleandomycin glycosyltransferase (Streptomyces antibioticus), Q53685 [P67T]; experiment: Activity of Streptomyces antibioticus OleD P67T mutant assessed as as rate of glucoside formation measured as nanomoles of product formed per minute per mg of enzyme
[8] = tested on: T2, Oleandomycin glycosyltransferase (Streptomyces antibioticus), Q53685 [P67T,S132F,A242V]; experiment: Activity of Streptomyces antibioticus OleD P67T/S132F/A242V mutant assessed as conversion rate of compound to produce glucoside 3 using NDP sugar donor UDP-4-amino-6-deoxy-glucose after 3 hrs by HPLC; how it was run: as §1
[9] = target: T5, Oleandomycin glycosyltransferase (Streptomyces antibioticus) (UniProt Q53685); experiment: Activity of Streptomyces antibioticus wild-type OleD assessed as conversion rate of compound to produce glucoside 3 using NDP sugar donor UDP-6-thio-glucose after 3 hrs by HPLC; how it was run: as §1
T5 sequence (whole entry): T1 sequence (whole entry) with T67P

Cc1cc(=O)oc2cc(O)ccc12
Activity [1]: 11% | Activity [2]: 4% | Activity [3]: 85% | Activity [4]: 38% | Activity [5]: 1% | Activity [6]: 47% | Activity [7]: 15.7 nmol/min | Activity [8]: 47% | Activity [9]: 1%
